# Hck Nef HTS: inhibitors of Nef-activated human Hck kinase, primary screen, biochemical, Z-Lyte FRET, 384-well, Hck-YEEI. Tyrosine-protein kinase HCK (Homo sapiens), P08631. inhibition, % at 20 µM. hit rate 0.68% among 220,000. Recombinant Hck-YEEI plus Nef, Z-Lyte FRET kinase assay;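 active = Hck-Nef kinase inhibition above about 50%, limit read from the data; inactive = inhibition below that limit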;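 note: 0% = DMSO with Hck plus Nef and 100% = Hck alone without Nef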
# Runt-CBFb FRET: inhibitors of RUNX1 Runt–CBFb binding, primary screen, biochemical, FRET, Cerulean-Runt, Venus-CBFb, uHTS | AID 1496, 2009 | hit rate 0.46% among 220,000 | Cerulean-Runt/Venus-CBFb FRET ratio 530/480, 1 h | inhibition, % at 20 µM | Runt-related transcription factor 1 (Homo sapiens) + Core-binding factor subunit beta …;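 active = inhibition over about 50% at 20 µM in the single-dose screen, limit read from the data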;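 note: 0% = DMSO wells and 100% = excess unlabeled CBFb competitor control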
# Target sequence (Q01196 whole entry, looked up): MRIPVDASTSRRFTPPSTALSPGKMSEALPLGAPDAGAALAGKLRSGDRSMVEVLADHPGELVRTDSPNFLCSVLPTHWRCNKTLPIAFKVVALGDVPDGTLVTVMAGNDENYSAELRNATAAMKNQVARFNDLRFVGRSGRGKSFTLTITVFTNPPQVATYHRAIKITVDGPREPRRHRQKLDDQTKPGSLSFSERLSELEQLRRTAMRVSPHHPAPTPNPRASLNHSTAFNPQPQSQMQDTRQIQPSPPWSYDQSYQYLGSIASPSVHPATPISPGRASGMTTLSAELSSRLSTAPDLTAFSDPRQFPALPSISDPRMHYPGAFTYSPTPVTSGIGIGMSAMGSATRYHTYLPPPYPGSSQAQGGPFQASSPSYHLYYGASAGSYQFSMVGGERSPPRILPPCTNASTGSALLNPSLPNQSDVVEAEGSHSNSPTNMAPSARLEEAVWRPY
# Target sequence (Q13951 whole entry, looked up): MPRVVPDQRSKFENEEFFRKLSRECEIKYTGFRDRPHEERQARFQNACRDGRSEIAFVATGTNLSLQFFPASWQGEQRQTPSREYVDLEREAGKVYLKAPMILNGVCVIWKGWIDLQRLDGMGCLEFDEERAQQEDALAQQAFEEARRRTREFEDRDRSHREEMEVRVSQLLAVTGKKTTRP
#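 Assay system: Cerulean-tagged RUNX1 Runt domain (FRET donor) fusion protein / Amount: 100 nM each of Venus-CBFb and Cerulean-Runt domain / Medium: Tris buffer pH 7.5 with salts and BSA / Also added: Venus-CBFb 100 nM / Schedule: 1 h complex formation plus 1 h compound treatment, room temperature / Signal: FRET fluorescence / Read-out: loss of energy transfer signal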
# RanGTP-Imp inh: inhibitors of RanGTP-importin-beta interaction, primary screen, biochemical, FRET, CFP-Ran, YFP-importin-beta, homogeneous | Ran GTPase (GTP-bound) - importin-beta complex | cell-free CFP-Ran/YFP-importin-beta FRET ratio | inhibition, % (no concentration beside the values) | hit rate 1.1% among 300,000;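 active = more than half of the replicate wells show a fall in the fluorescence ratio signal beyond about 16%, limit read from the data, passing the limit was not always enough; inconclusive = exactly half of the replicate wells pass the set limit; inactive = fewer than half of replicates pass the limit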;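 note: 0% = DMSO wells and 100% = Ran loaded with GDP instead of GTP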
# Runt-SMMHC FRET: inhibitors of RUNX1 Runt–CBFb-SMMHC binding, primary screen, biochemical, FRET, Cerulean-Runt, Venus-CBFb-SMMHC, uHTS; Runt-related transcription factor 1 (Homo sapiens) + Core-binding factor subunit beta …; Cerulean-Runt/Venus-CBFb-SMMHC FRET ratio 530/480, 1 h; inhibition, % at 20 µM; hit rate 0.74% among 220,000; AID 1434, 2008;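 active = mean inhibition across duplicate retests at 20 µM reaching about 50%, limit read from the data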;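 note: 0% = DMSO wells and 100% = wells with excess untagged CBFb-SMMHC; inhibitors lower the FRET ratio by blocking Runt binding to CBFb-SMMHC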
# * hit, by the source's call; ? = inconclusive; · = not tested or not shown. The list is not random: actives were taken first. Their share in the collection is about 1.9%.
SMILES,Hck Nef HTS,Runt-CBFb FRET,RanGTP-Imp inh,Runt-SMMHC FRET
O=C(NNc1cc(N2CCOCC2)nc(N2CCOCC2)n1)c1ccc(Cl)cc1Cl,2,4,76*,-5
CCOC(=O)CCCSc1nc2sc3c(c2c(=O)[nH]1)CCC3,6,0,?,1
CCCN1CCc2c(sc(NC(=O)C3CCN(S(=O)(=O)c4cccs4)CC3)c2C(N)=O)C1,·,·,151*,·
O=C(Cc1c[nH]c2ccccc12)NCc1ccccc1F,20,-1,1,0
Nc1cc(C(=O)OCC(=O)NCCNC(=O)COC(=O)c2ccc(Cl)c(N)c2)ccc1Cl,·,·,-6,·
COc1cc(C2C=C(c3cccs3)Nc3ncnn32)cc(OC)c1OC (stereo unspecified),5,20,·,93*
Cc1cc(NS(=O)(=O)c2ccc(NC(=O)c3cc4c(=O)n5ccccc5nc4s3)cc2)nc(C)n1,19,33,7,74*
Cc1ccc(-n2c(=O)c(C#N)cc3c(=O)n4cccc(C)c4nc32)cc1,67*,122*,93*,59*
N#CC1(C#N)C(C(N)=O)C1c1ccccc1 (stereo unspecified),0,-1,?,-10
Nc1nc(C2CC(=O)OC23CCCCC3)cs1 (stereo unspecified),6,3,21*,-1
COc1ccc(-c2nn(-c3ccccc3)cc2/C=N/N2C(=O)CSC2=S)cc1,0,4,2,-6
Cc1c(Cl)cccc1Nc1ncccc1C(=O)OCC(O)CO (stereo unspecified),17,2,19*,-4
CCCNc1nc2nc3ccccn3c(=O)c2cc1C(=O)NCCN1CCOCC1,·,·,131*,·
COc1ccc(C2N(c3ccccc3)CCN2c2ccccc2)cc1O,13,-1,25*,-2
CC(C(=O)NCc1ccccc1Cl)N1C(=O)c2ccccc2C1=O (stereo unspecified),·,·,0,·
O=C(Nc1sc2c(c1C(=O)NCc1ccco1)CCCC2)c1ccc2c(c1)OCO2,19,37,?,65*
Cc1ccc([N+](=O)[O-])cc1N/C=C1\CCCCC1=O,-13,5,1,10
N#C/C(=C\c1c(N2CCOCC2)nc2ccccn2c1=O)C(=O)NC1CCS(=O)(=O)C1 (stereo unspecified),7,10,3,82*
COc1cccc(C2C(C#N)=C(C)NC3=C2C(=O)CC(C)(C)C3)c1 (stereo unspecified),18,17,2,55*
CCN1CCN(c2nc3c(C)cccn3c(=O)c2/C=C(\C#N)C(=O)NC)CC1,·,·,-58,·
N=c1c(C(=O)NCC2CCCO2)cc2c(=O)n3ccccc3nc2n1Cc1ccccc1Cl (stereo unspecified),·,·,188*,·
NC(=O)Cc1nc(-c2ccc(F)cc2)cs1,19,0,-2,-2
COc1ccccc1N(CC(=O)N/N=C/c1c(O)ccc2ccccc12)S(C)(=O)=O,3,36,2,53*
COc1cccc(C(=S)N2CCOCC2)c1OS(=O)(=O)c1ccc(Cl)cc1,·,·,3,·
CCN(Cc1ccccc1)c1ccc(/C=N/NC(=S)NC(C)C)cc1,2,19,-2,34
SMILES,Hck Nef HTS,Runt-CBFb FRET,RanGTP-Imp inh,Runt-SMMHC FRET
Cc1ccc(C(=O)NCCSC(C)(C)C)cc1,2,1,?,1
CC1S/C(=C(\C#N)C(N)=O)N(c2ccc(F)cc2)C1=O (stereo unspecified),0,1,3,-1
Cc1ccc(/C=C2\Oc3c(ccc(O)c3CN3CCN(C)CC3)C2=O)cc1,1,3,22*,90*
Cc1cccn2c(=O)c3cc(S(=O)(=O)c4ccccc4)c(=N)n(CC4CCCO4)c3nc12 (stereo unspecified),25,12,158*,81*
Cc1nnc(N2C(=O)C(=O)/C(=C(/O)c3ccc4c(c3)OCCO4)C2c2ccc([N+](=O)[O-])cc2)s1 (stereo unspecified),·,·,2,·
CC(C)(C)c1cnnn1-c1ccc(/C=N/Nc2ccc([N+](=O)[O-])cc2)cc1,4,-28,34*,-24
CC12CCC(=O)N1c1c(sc3nc(N4CCOCC4)c4c(c13)CCCC4)C(=O)N2 (stereo unspecified),61*,5,-1,96*
COc1ccc(C2C3=C(CC(C)(C)CC3=O)N(C)C3=C2C(=O)CC(C)(C)C3)cc1OC,·,·,9,·
CC(=O)N(C)/C=C1\Sc2ccccc2C1=O,3,30,?,76*
CCC1=[N+](CC(=O)c2ccc(C)cc2)CCn2cccc21,23,-9,-4,-25
COc1ccc(CNC(=O)c2cc3c(=O)n4ccccc4nc3n(Cc3ccco3)c2=N)cc1,1,·,·,·
COc1ccc(Oc2ccc(-c3ccn[nH]3)cc2)cc1,8,-1,-1,-8
COCCn1c(C)cc2c(c1=O)C(c1ccccc1F)C(C#N)=C(N)O2 (stereo unspecified),0,6,63*,33
Cc1cc(NCCN2CCCCC2)n2c(nc3ccccc32)c1C#N,29,6,8,14
CN1CCCCCC1C(=O)N1CCC(N2CCC(C(=O)N3CCOCC3)CC2)CC1 (stereo unspecified),5,1,5,2
CC(C)Cn1c(-c2cccs2)nc2nc3ccccc3nc21,43,46,8,104*
CCn1nc2cc(C(=O)NCCc3cccs3)ccc2c1OC,2,·,2,-7
CC(=O)c1c(C)cc(C)c(CSc2nc(C)cc(=O)[nH]2)c1C,-1,1,?,-1
S=c1[nH]nc(C2CCCCC2)n1/N=C/c1ccc(Br)s1,-1,10,?,22
CC(C)(C)OC(=O)NCC(=O)Oc1cc2oc(=O)cc(-c3ccccc3)c2cc1Cl,1,3,0,81*
COc1cc(C2C(C#N)=C(N)Oc3cc(N)ccc32)cc(OC)c1OC (stereo unspecified),4,35,·,81*
O=C(N/N=C/c1ccccn1)NC12CC3CC(CC(C3)C1)C2,23,2,-3,-6
COc1cc(/C=C2\SC(N)=NC2=O)ccc1O,·,·,-6,·
COc1cc(C2=NC(CO)(CO)CO2)cc(OC)c1OC,20,1,4,-2
Cc1ccc(N(C)S(=O)(=O)c2cccc(C(=O)Oc3ccc4c(C)cc(=O)oc4c3)c2)cc1,-3,23,-3,45
SMILES,Hck Nef HTS,Runt-CBFb FRET,RanGTP-Imp inh,Runt-SMMHC FRET
CCC(C)CNC(=O)c1cccc(OC2CCN(CC(C)(C)C)CC2)c1 (stereo unspecified),·,·,13,·
N#CC1=C(N)N2C(=C(C#N)C1c1cccc(Br)c1)Nc1ccccc12 (stereo unspecified),4,20,28*,64*
Cc1ccc2cc(CCNC(=O)C3CCCCC3)c(=O)[nH]c2c1C,·,·,4,·
COc1ccc2cc(C(N)=O)c(=Nc3ccc(C)cc3)oc2c1,-40,-2,5,-1
O=C(CCNC(=O)Cn1ccc2ccccc2c1=O)NCCCN1CCN(c2ccc(F)cc2)CC1,0,·,2,-3
Cc1ccc(OCCC(=O)Nc2ccc(S(=O)(=O)Nc3cc(C)nc(C)n3)cc2)cc1,·,·,20*,·
CC(=O)Nc1ccc(S(=O)(=O)N(Cc2ccccc2)C(C)C)cc1,1,·,-1,-3
